Data from ChEMBL document CHEMBL1914328, “Thiosemicarbazones derived from 1-indanones as new anti-Trypanosoma cruzi agents” (Bioorg Med Chem, 2011).

Key:
[1] = Toxicity in human erythrocytes assessed as hemolysis at 25 uM after 24 hrs by spectrophotometry; assay type: cell-based, Erythrocyte; conditions: read-out: Activity
Summary of the method: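 Citrated human blood was washed repeatedly in ice-cold PBS and made into a 2% w/v suspension. It was mixed 1:1 with compound in PBS and incubated 24 h at 37 °C. Supernatant hemoglobin was read at 405 nm. Percent hemolysis = (A at 24 h − A at 0 h) / water-lysis A × 100. Water gave 100% lysis, PBS served as negative control. Run in quintuplicate.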

Trypanosoma cruzi [2] = experiment: Antitrypanosomal activity against Trypanosoma cruzi Tulahuen 2 epimastigotes assessed as inhibition of parasite growth at 25 uM after 5 days by spectrophotometric analysis; assay type: functional; conditions: Tulahuen 2, 120 h, read-out: GI
Summary of the method: (§1)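 Tulahuen 2 epimastigotes were grown in BHI-Tryptose with 5% fetal calf serum at 28 °C, harvested in late log phase and seeded at 2 × 10^6/mL. Compound came from DMSO stock (final DMSO ≤1%, vehicle control). A590 was read at day 0 and day 5, and % inhibition was taken against the control. IC50 was the concentration halving control absorbance. Values are the mean of three experiments.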

Trypanosoma cruzi [3] = experiment: Antitrypanosomal activity against Trypanosoma cruzi Tulahuen 2 epimastigotes assessed as inhibition of parasite growth after 5 days by spectrophotometric analysis; assay type: functional, organism-based; conditions: Tulahuen 2, 120 h; summary of the method: as §1
[4] = Selectivity index, ratio of growth inhibition of Trypanosoma cruzi Tulahuen 2 epimastigotes at 25 uM to hemolysis of human erythrocytes at 25 uM
Summary of the method: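 This is a ratio of two values. One is the % epimastigote growth inhibition (A590, day 5 versus day 0, against a DMSO control). The other is the % erythrocyte lysis (A405 after 24 h at 37 °C, relative to water lysis). Both are measured at the same compound concentration.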

[5] = molecular target: Cruzipain (Trypanosoma cruzi) (UniProt P25779); experiment: Inhibition of Trypanosoma cruzi cruzipain using Z-Phe-Arg-AMC as substrate at 100 uM preincubated for 5 mins before substrate addition measured after 10 mins by spectrofluorometry
Summary of the method: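 Cruzipain was preincubated 5 min at room temperature with compound in 50 mM PBS pH 7.3 or acetate buffer pH 5.3 containing 5 mM DTT. Z-Phe-Arg-AMC was then added. Fluorescence (ex 380/em 460 nm) was followed 10 min at room temperature. Final DMSO was ≤10%, the solvent-only control was used, and a reference thiosemicarbazone inhibitor was included. Values are means of at least three experiments.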

Cruzipain (Trypanosoma cruzi), sequence (P25779 123-467 limits assumed): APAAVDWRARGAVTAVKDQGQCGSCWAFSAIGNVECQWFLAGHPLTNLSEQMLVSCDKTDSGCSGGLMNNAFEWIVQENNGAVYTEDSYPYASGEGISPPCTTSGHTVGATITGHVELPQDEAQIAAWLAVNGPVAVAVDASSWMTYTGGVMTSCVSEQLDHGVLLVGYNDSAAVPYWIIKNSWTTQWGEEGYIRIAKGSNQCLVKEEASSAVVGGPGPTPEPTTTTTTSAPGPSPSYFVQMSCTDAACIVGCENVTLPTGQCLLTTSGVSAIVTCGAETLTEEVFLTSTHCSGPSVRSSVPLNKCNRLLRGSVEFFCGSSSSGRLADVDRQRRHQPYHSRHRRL

Structure (SMILES)	hemolysis at 24 h, 25 µM [1] [%]	inhibition of growth at 25 µM (Trypanosoma cruzi [2]) [%]	IC50 (Trypanosoma cruzi [3]) [µM]	Ratio [4]	inhibition [5] [%]
Cc1cc(Br)c(C)c2c1/C(=N/NC(N)=S)CC2	2.4	51	25	21.2	–
Cc1ccc2c(c1)CC/C2=N\NC(N)=S	0.5	100	3.6	200	–
Cc1cc(C)c2c(c1)CC/C2=N\NC(N)=S	0.1	66.5	4.3	665	–
NC(=S)N/N=C1\CCc2cc(Br)ccc21	2.4	98.8	2.3	41.2	–
COc1cc2c(cc1OC)/C(=N/NC(=S)Nc1ccccc1)CC2	0.4	67.5	1	168.8	0
Cc1ccc(NC(=S)N/N=C2\CCc3ccccc32)cc1	1.6	76	5.9	47.5	–
Cc1cc2c(c(C)c1Cl)/C(=N/NC(N)=S)CC2	2.8	14.4	> 50	5.1	–
Cc1cc(C)c2c(c1Br)CC/C2=N\NC(N)=S	7.7	100	5.7	12.9	–
C[C@@H]1[C@H](O)[C@@H](C)/C=C/C=C/C=C/C=C/C=C/C=C/C=C/[C@H](O[C@@H]2O[C@H](C)[C@@H](O)[C@H](N)[C@@H]2O)C[C@@H]2O[C@](O)(C[C@@H](O)C[C@@H](O)[C@H](O)CC[C@@H](O)C[C@@H](O)CC(=O)O[C@H]1C)C[C@H](O)[C@H]2C(=O)O [AMPHOTERICIN B]	100	100	0.152	1	–
NC(=S)N/N=C1\CCc2cc(F)ccc21	0.2	84.2	8.3	421	–
CC/C(=N\N=C(\N)S)c1cccc(Br)c1	–	–	–	–	100
COc1cccc2c1CC/C2=N\NC(N)=S	1	84.2	6.2	84.2	9.8
NC(=S)N/N=C1\CCc2ccccc21	0.2	80.8	18.6	404	–
COc1ccc2c(c1OC)CC/C2=N\NC(N)=S	0.1	98.9	1.8	989	61
COc1cc2c(cc1OC)/C(=N/NC(N)=S)CC2	0.1	19	> 50	190	1.7
S=C(N/N=C1\CCc2ccccc21)Nc1ccc(Cl)cc1	0.1	50.8	25	508	–
COc1cc2c(cc1OC)/C(=N/NC(=S)Nc1ccc(C)cc1)CC2	4.2	77.7	3	18.5	–
Cc1cc2c(c(C)c1Cl)CC/C2=N\NC(N)=S	0.1	83.7	7.8	837	–
CC1CS(=O)(=O)CCN1/N=C/c1ccc([N+](=O)[O-])o1 (centres undefined) [NIFURTIMOX]	–	100	–	–	–
COc1ccc2c(c1)CC/C2=N\NC(N)=S	0.8	92.1	7.5	115.1	–
NC(=S)N/N=C1\CCc2cc(Cl)ccc21	0.1	1.7	> 50	170	–
NC(=S)N/N=C1\CCc2ccc([N+](=O)[O-])cc21	0.1	3.1	> 50	310	24
NC(=S)N/N=C1\CCc2c1cccc2[N+](=O)[O-]	4.5	22	> 50	4.9	–
Cc1cccc2c1CC/C2=N\NC(N)=S	0.1	98.5	4	985	–
COc1ccc2c(c1)/C(=N/NC(N)=S)CC2	7.5	100	7.5	13.3	0
COc1cc2c(cc1OC)/C(=N/NC(=S)Nc1ccc(Cl)cc1)CC2	0.1	77	1	770	67
S=C(N/N=C1\CCc2ccccc21)Nc1ccccc1	2.7	69.6	7.7	25.8	–
